Source: ChEMBL document CHEMBL4513216, “Probing the Open Global Health Chemical Diversity Library for Multistage-Active Starting Points for Next-Generation Antimalarials” (ACS Infect Dis, 2020)

Assay: Toxicity liver stage against HepG2, at 10uM
Type: cell-based
Parameters: test concentration 10 uM, cell line HepG2-A16-CD81EGFP
Conditions: human, HepG2-A16-CD81EGFP cells; read-out: INHIBITION
How it was run: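 Uninfected HepG2-A16-CD81EGFP cells, 3 × 10^3 per well, 1536-well, plated on prespotted compound at 10 μM final, parasite-free screening media added to match infected plates; puromycin 10 μM positive, DMSO 0.5% negative; run in parallel with 48 h PbLuc assay at 37 °C, 5% CO2; viability by CellTiter-Glo luminescence, normalized to controls.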

In the case of `Cn1cc(C2CCCN2C(=O)COCCc2ccccc2)cn1` (stereo unspecified), the cytotoxicity at 10 µM is reported as -2.87%.
`Cc1ccc(-n2cnc(Cl)c2CO)cc1` showed a cytotoxicity at 10 µM of -0.303%.
Work on `COc1cccc(COCC(=O)N2CCN(S(C)(=O)=O)CC2)c1` yielded a cytotoxicity at 10 µM of -10.7%.
Work on `O=C1OCCN1CC(=O)N1C[C@@H]2CC[C@H]1CN(Cc1cscn1)C2` yielded a cytotoxicity at 10 µM of -5.41%.
For `COCC1COCCC12CCN(S(=O)(=O)c1ccc(C)cc1)CC2` (stereo unspecified), the cytotoxicity at 10 µM was 4.79%.
Compound `CNC(=O)c1ccccc1NCc1ncnn1C` has a cytotoxicity at 10 µM of -0.393%.
For `CCOC(=O)N[C@H]1C[C@@H](C(=O)NCCc2cccc(Cl)c2)N(C)C1`, the cytotoxicity at 10 µM was -3.79%.
Compound `CC(=O)NCC(=O)N1CCN(Cc2ccncc2)c2ncccc2C1` has a cytotoxicity at 10 µM of -90.3%.
With `CC(Cc1cccc(F)c1)C(=O)NS(=O)(=O)c1cnn(C)c1` (stereo unspecified) the cytotoxicity at 10 µM was 2.11%.
Work on `COCCN1CCO[C@@H]2CN(C(=O)Cc3cccc(F)c3)CC[C@@H]2C1` yielded a cytotoxicity at 10 µM of 5.95%.
`COCC(=O)N(Cc1cccnc1)CC1CCN(C2CCCC2)CC1` showed a cytotoxicity at 10 µM of 1.49%.
In the case of `COc1ccc(CN(Cc2nc(C)no2)C2CCCCC2)cc1OC`, the cytotoxicity at 10 µM is reported as -0.0185%.
`CN(C)C(=O)N1C[C@H]2CC[C@@H](C1)N(Cc1ccc3nsnc3c1)C2` showed a cytotoxicity at 10 µM of -6.69%.
In the case of `CCCc1nnc(N2CCCC(c3nnc(Cn4ccnc4)n3C)C2)s1` (stereo unspecified), the cytotoxicity at 10 µM is reported as -0.391%.
For `CCOc1cccnc1C(=O)N1CCCN(c2nc(C)cs2)CC1`, the cytotoxicity at 10 µM was 5.6%.
`c1ncn(CC2CN(Cc3noc(C4CC4)n3)CCO2)n1` (stereo unspecified) showed a cytotoxicity at 10 µM of 1.59%.
For `CC(C)CN(CC(O)c1ccc(F)cc1)C(=O)c1cnsn1` (stereo unspecified), the cytotoxicity at 10 µM was -6.87%.
Compound `CC(C)(C)C(=O)NCCn1ccc(-c2ccncc2)n1` has a cytotoxicity at 10 µM of -26.7%.
`O=C1N(Cc2cccc(F)c2F)CCCC1(O)CNCc1ccccn1` (stereo unspecified) gave a cytotoxicity at 10 µM of -9.28%.
With `c1coc(CN2C[C@@H]3CN(Cc4ccoc4)CCO[C@@H]3C2)c1` the cytotoxicity at 10 µM was -3.87%.
With `Cc1cc(C(=O)N[C@@H]2CCC[C@@H](N3CCOCC3)[C@@H]2O)no1` the cytotoxicity at 10 µM was -1.61%.
Work on `Cc1cc(C(=O)NCCC(=O)N2CCCc3ccccc32)no1` yielded a cytotoxicity at 10 µM of 2.29%.
Compound `CN1CCC(c2cncc(C(=O)NCc3ccc(F)cc3)n2)CC1` has a cytotoxicity at 10 µM of -8.11%.
Work on `CCN(CC)C(=O)c1ccn(COc2ccc(F)cc2F)n1` yielded a cytotoxicity at 10 µM of 7.61%.
Compound `O=S(=O)(c1ccccc1Cl)N1CCCC(c2ncc[nH]2)C1` (stereo unspecified) has a cytotoxicity at 10 µM of 5.48%.
With `N#Cc1cccc(CN2CC[C@@H]3[C@@H]2CC(=O)N3CCN2CCCC2)c1` the cytotoxicity at 10 µM was -84.4%.
`Cc1ccc(-n2cc(C(=O)N3CCn4c(C)nnc4C3)nn2)cc1` showed a cytotoxicity at 10 µM of -141%.
`CCn1c(C)nc2cc(NC(=O)C3CN(C(C)=O)C3)ccc21` gave a cytotoxicity at 10 µM of 3.46%.
`CC(C)OCCS(=O)(=O)N1CCCC1c1cccc(N(C)C)c1` (stereo unspecified) gave a cytotoxicity at 10 µM of -1.22%.
`CCO[C@H]1CCN(S(=O)(=O)c2cn(C)cn2)[C@H]1Cc1ccccc1` showed a cytotoxicity at 10 µM of 7.95%.
In the case of `CC(C)c1cnc(CN2CCCC(c3cc(C(N)=O)[nH]n3)C2)o1` (stereo unspecified), the cytotoxicity at 10 µM is reported as -13.5%.
`CN(Cc1cccnc1)CC1CCOc2ccccc2C1` (stereo unspecified) gave a cytotoxicity at 10 µM of -4.92%.
Compound `CCCc1cc(NCCCC2CCOC2)n2nccc2n1` (stereo unspecified) has a cytotoxicity at 10 µM of -0.247%.
Work on `O=C1CC2(CCN(Cc3ccccn3)C2)CN1c1cncnc1` (stereo unspecified) yielded a cytotoxicity at 10 µM of 2.26%.
In the case of `Cc1nccc(N[C@H]2CN(C(=O)CN3CCCC3=O)C[C@@H]2C(C)C)n1`, the cytotoxicity at 10 µM is reported as -2.14%.
`Cc1cc(=O)n(C)cc1NC(=O)Cc1cc(F)ccc1F` showed a cytotoxicity at 10 µM of -11.4%.
In the case of `CC(=O)c1cccc(OCC(=O)NS(=O)(=O)c2cccs2)c1`, the cytotoxicity at 10 µM is reported as -10.5%.
Compound `NC(=O)c1c(SCCN2CCCCC2)sc2c(O)cc(=O)[nH]c12` has a cytotoxicity at 10 µM of -13.7%.
`O=C(CN1CCCNC1=O)Nc1ccccc1SC(F)(F)F` showed a cytotoxicity at 10 µM of 12.7%.
Work on `Cc1cc(=O)c2ccccc2n1CC1CCNC1` (stereo unspecified) yielded a cytotoxicity at 10 µM of 5.98%.
With `O=C(NCCCO)Nc1cccc(C[S+]([O-])c2ccccc2)c1` (stereo unspecified) the cytotoxicity at 10 µM was 0.0964%.
For `N#Cc1ccccc1C(=O)N1C[C@@H](CN2CCCCCC2)[C@@H](CO)C1`, the cytotoxicity at 10 µM was 1.1%.
In the case of `Cn1ncc2c1C(COCC1CC1)N(Cc1ccoc1)CC2` (stereo unspecified), the cytotoxicity at 10 µM is reported as 1.04%.
Work on `COc1ccc(C(C)CCNC2CCN(c3ccccn3)CC2)cc1` (stereo unspecified) yielded a cytotoxicity at 10 µM of 5.29%.
With `Cn1cc(NC(=O)NCc2ccoc2)ccc1=O` the cytotoxicity at 10 µM was 4.14%.
`CC(=O)N1CCN(C2CCCCc3ccccc32)CC1` (stereo unspecified) gave a cytotoxicity at 10 µM of -46.3%.
Work on `Cc1cccc(N2CCC(NC(=O)CCCc3cccs3)CC2)n1` yielded a cytotoxicity at 10 µM of -12.5%.
`CCC(O)CNC(=O)c1coc(COc2ccc3sc(C)nc3c2)n1` (stereo unspecified) showed a cytotoxicity at 10 µM of 16.3%.
`CNC(=O)N1CC[C@@H]2CN(CCc3cccc(OC)c3)S(=O)(=O)[C@@H]2CC1` gave a cytotoxicity at 10 µM of -1.46%.
Work on `CCCC(=O)N1CCCC(Cn2cc(-c3ccc(F)cc3)nn2)C1` (stereo unspecified) yielded a cytotoxicity at 10 µM of 7.88%.
Compound `CN(C)CCN1C(=O)CC[C@@H]2[C@H]1CCN2Cc1cccc(C#N)c1` has a cytotoxicity at 10 µM of -89.1%.
`CC(C)CN1CCCn2nc(CNC(=O)OCc3ccccc3)cc2C1` showed a cytotoxicity at 10 µM of 1.04%.
For `CC(C)N1CCC2(CC1)NC(=O)c1cc(Br)ccc1-n1nnnc12`, the cytotoxicity at 10 µM was 9.26%.
Work on `CNS(=O)(=O)CCCN1CCN(C(C)c2cccnc2)CC1` (stereo unspecified) yielded a cytotoxicity at 10 µM of -10.7%.
For `O=C(NCC1CC1)[C@@H]1CCO[C@@H]2CCN(c3ncccn3)C[C@@H]21`, the cytotoxicity at 10 µM was 7.64%.
For `CS(=O)(=O)c1ncc(CN2CCN3CCCC3C2)n1CC1CCCCC1` (stereo unspecified), the cytotoxicity at 10 µM was -4.9%.
`Cc1cc(C)cc(C(C)NCc2nnc(C)s2)c1` (stereo unspecified) gave a cytotoxicity at 10 µM of -5.77%.
With `CN(Cc1nc(-c2cccnc2)no1)C(=O)c1cccn1C` the cytotoxicity at 10 µM was -2.85%.
Work on `CC(NC(=O)CCC(=O)c1cccs1)c1nnc2n1CCC2` (stereo unspecified) yielded a cytotoxicity at 10 µM of -15.1%.
`C[C@@H]1CN(C(=O)CSc2nncn2C)C[C@@]1(O)C1CC1` showed a cytotoxicity at 10 µM of -15.7%.
For `O=C(c1ccc2c(c1)[nH]c(=O)n2C1CCC(O)CC1)N1CCOCC1` (stereo unspecified), the cytotoxicity at 10 µM was -41.4%.
With `COc1nc2c(cc1C(=O)N1CCCC1c1ccccn1)CCC2` (stereo unspecified) the cytotoxicity at 10 µM was -5.54%.
`Cc1nc(C)c(C)c(NCCSCc2[nH]cnc2C)n1` gave a cytotoxicity at 10 µM of 2.3%.
`O=C1CCC2(CCN(S(=O)(=O)c3ccccc3)CC2)N1CC1CC1` gave a cytotoxicity at 10 µM of 3.41%.
`CC(=O)N1CCCN(C(=O)c2cnc(OC(C)C)c(Cl)c2)CC1` gave a cytotoxicity at 10 µM of 6.02%.
For `O=C(Nc1nc2c(s1)CN(S(=O)(=O)C1CC1)CC2)c1ccccn1`, the cytotoxicity at 10 µM was -5.46%.
`Cc1nn(C)c(N2CCOCC2)c1CNCC1CCCN1C` (stereo unspecified) showed a cytotoxicity at 10 µM of -1.96%.
With `Cc1csc(C(=O)NCCN2CCC(c3cccs3)CC2)c1` the cytotoxicity at 10 µM was 2.03%.
Compound `CCc1nc(C2CCCN2C(=O)c2csc(COC)n2)no1` (stereo unspecified) has a cytotoxicity at 10 µM of 1.04%.
For `Cc1ccc(C(=O)N2CCOCC2C(N)=O)c(F)c1` (stereo unspecified), the cytotoxicity at 10 µM was 3.72%.
Work on `O=C1CC[C@H]2[C@@H](CCN2Cc2ccco2)N1` yielded a cytotoxicity at 10 µM of 2.82%.
`CN(Cc1ccc(Cl)s1)C(=O)NCCC(=O)N1CCCCCC1` gave a cytotoxicity at 10 µM of -0.691%.
Work on `COC[C@@]12CCC[C@@H]1CN(C(=O)Cc1ccco1)C2` yielded a cytotoxicity at 10 µM of -102%.
In the case of `Cc1ccccc1-n1cc(CNc2ncnc3c2CCNCC3)cn1`, the cytotoxicity at 10 µM is reported as 1.25%.
`COc1ccc2c(c1)CCCN(C(C)C(=O)NC(N)=O)C2` (stereo unspecified) gave a cytotoxicity at 10 µM of 8.66%.
`O=C(CN1CCCC1)N1CCCC(CNS(=O)(=O)Cc2ccccc2)C1` (stereo unspecified) showed a cytotoxicity at 10 µM of -17.9%.
`CSCC[C@H](NC(=O)Cn1ccc2c(Cl)cccc21)C(=O)O` showed a cytotoxicity at 10 µM of 4.18%.
`COc1ccc(N(C)C(=O)C2CN(C)CCO2)cc1Cl` (stereo unspecified) gave a cytotoxicity at 10 µM of -46.4%.
With `O=C(O)Cc1cn2cc(C(F)(F)F)ccc2n1` the cytotoxicity at 10 µM was 11.4%.
`Cc1ncc(CN(C)C(=O)c2ccc3c(c2O)OC(C)(C)C3)s1` showed a cytotoxicity at 10 µM of 6.93%.
With `COCC(=O)N1CCN(C(=O)NC(C)C)CC2(CC(=O)N(C)C2)C1` (stereo unspecified) the cytotoxicity at 10 µM was 1.76%.
